Source: ChEMBL document CHEMBL1268986, “Inhibition of Bfl-1 with N-aryl maleimides” (Bioorg Med Chem Lett, 2010)

Assays:
Bcl-2-related protein A1 [1] = target: T1, Bcl-2-related protein A1 (Homo sapiens, UniProt Q16548); experiment: Inhibition of N-terminal FITC BH3 peptide binding to GST-tagged Bfl1 by time resolved-FRET assay
T1 sequence (Q16548 whole entry): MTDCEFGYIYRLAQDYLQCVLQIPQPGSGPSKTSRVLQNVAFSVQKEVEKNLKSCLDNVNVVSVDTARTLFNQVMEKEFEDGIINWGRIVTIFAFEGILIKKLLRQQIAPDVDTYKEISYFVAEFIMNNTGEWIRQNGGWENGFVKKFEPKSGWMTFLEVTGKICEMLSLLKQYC
Procedure, shortened: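 10-point 2-fold dilution series in 10% final DMSO, in duplicate wells. FITC-Bid (5.6 nM) plus Tb-antibody (2.5 nM) was then added and incubated 4 h at room temperature. TR-FRET read at ex 340 nm, signal taken as the 520/490 nm emission ratio.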

Bcl-2-related protein A1 [2] = target: T1, Bcl-2-related protein A1; experiment: Inhibition of N-terminal FITC BH3 peptide binding to GST-tagged Bfl1 by fluorescence polarization assay
Procedure, shortened: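 Then FITC-Bid BH3 peptide (5.6 nM working solution) was added and incubated 4 h at room temperature. Ten concentrations in 10% DMSO. Fluorescence polarization read at ex 485/em 530 nm. IC50 from sigmoidal dose-response non-linear regression.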

`O=C1C(Cl)=C(N2CCN(Cc3ccc4c(c3)OCO4)CC2)C(=O)N1c1ccc(Cl)c(Cl)c1` gave an IC50 (Bcl-2-related protein A1 [1]) of 2100 nM.
With `O=C1C(Cl)=C(N2CCN(c3cccc(C(F)(F)F)c3)CC2)C(=O)N1c1ccc(Cl)c(Cl)c1` the IC50 (Bcl-2-related protein A1 [2]) was greater than 10000 nM and the IC50 (Bcl-2-related protein A1 [1]) was greater than 10000 nM.
`CN(C)C1=C(Cl)C(=O)N(c2ccc(Cl)c(Cl)c2)C1=O` was tested, and the IC50 (Bcl-2-related protein A1 [2]) was 300 nM and the IC50 (Bcl-2-related protein A1 [1]) was 400 nM.
With `O=C1C(Cl)=C(N2CCCCC2)C(=O)N1c1ccc(Cl)c(Cl)c1` the IC50 (Bcl-2-related protein A1 [2]) was greater than 50000 nM and the IC50 (Bcl-2-related protein A1 [1]) was greater than 50000 nM.
`O=C1C(Cl)=C(NCCO)C(=O)N1c1ccc(Cl)c(Cl)c1` gave an IC50 (Bcl-2-related protein A1 [2]) greater than 50000 nM and an IC50 (Bcl-2-related protein A1 [1]) greater than 50000 nM.
Work on `CN1CCN(C2=C(Cl)C(=O)N(c3cc(Cl)cc(Cl)c3)C2=O)CC1` yielded an IC50 (Bcl-2-related protein A1 [2]) of 2400 nM and an IC50 (Bcl-2-related protein A1 [1]) of 1900 nM.
`COc1ccccc1N1CCN(C2=C(Cl)C(=O)N(c3ccc(Cl)c(Cl)c3)C2=O)CC1` showed an IC50 (Bcl-2-related protein A1 [2]) of 9600 nM and an IC50 (Bcl-2-related protein A1 [1]) of 6200 nM.
`O=C1C(Cl)=C(N2CCN(C/C=C/c3ccccc3)CC2)C(=O)N1c1ccc(Cl)c(Cl)c1` showed an IC50 (Bcl-2-related protein A1 [2]) of 250 nM and an IC50 (Bcl-2-related protein A1 [1]) of 690 nM.
With `Cc1cccc(N2CCN(C3=C(Cl)C(=O)N(c4ccc(Cl)c(Cl)c4)C3=O)CC2)c1` the IC50 (Bcl-2-related protein A1 [2]) was greater than 10000 nM and the IC50 (Bcl-2-related protein A1 [1]) was 8300 nM.
Work on `Cc1cccc(N2C(=O)C(Cl)=C(N3CCN(C)CC3)C2=O)c1` yielded an IC50 (Bcl-2-related protein A1 [2]) of 12600 nM and an IC50 (Bcl-2-related protein A1 [1]) of 10800 nM.
For `CCN1CCN(C2=C(Cl)C(=O)N(c3ccc(Cl)c(Cl)c3)C2=O)CC1`, the IC50 (Bcl-2-related protein A1 [2]) was 1700 nM and the IC50 (Bcl-2-related protein A1 [1]) was 1000 nM.
`CCCCN1CCN(C2=C(Cl)C(=O)N(c3ccc(Cl)c(Cl)c3)C2=O)CC1` was tested, and the IC50 (Bcl-2-related protein A1 [2]) was 10500 nM and the IC50 (Bcl-2-related protein A1 [1]) was 3300 nM.
With `CN1CCN(C2=CC(=O)N(c3ccc(Cl)cc3)C2=O)CC1` the IC50 (Bcl-2-related protein A1 [2]) was greater than 10000 nM and the IC50 (Bcl-2-related protein A1 [1]) was greater than 10000 nM.
`CN1CCN(C2=C(Cl)C(=O)N(c3ccc(Cl)cc3Cl)C2=O)CC1` gave an IC50 (Bcl-2-related protein A1 [1]) of 1400 nM.
With `CN1CCN(C2=C(Cl)C(=O)N(c3cccc(Cl)c3)C2=O)CC1` the IC50 (Bcl-2-related protein A1 [2]) was 2100 nM and the IC50 (Bcl-2-related protein A1 [1]) was 1200 nM.
For `COc1cccc(N2CCN(C3=C(Cl)C(=O)N(c4ccc(Cl)c(Cl)c4)C3=O)CC2)c1`, the IC50 (Bcl-2-related protein A1 [2]) was 1200 nM and the IC50 (Bcl-2-related protein A1 [1]) was 5000 nM.
Compound `CN1CCN(C2CC(=O)N(c3ccc(Cl)c(Cl)c3)C2=O)CC1` (configuration not stated) has an IC50 (Bcl-2-related protein A1 [2]) greater than 10000 nM and an IC50 (Bcl-2-related protein A1 [1]) greater than 10000 nM.
`CN1CCN(C2=C(Cl)C(=O)N(c3cccc([N+](=O)[O-])c3)C2=O)CC1` gave an IC50 (Bcl-2-related protein A1 [2]) of 6800 nM and an IC50 (Bcl-2-related protein A1 [1]) of 3900 nM.
Compound `CC1C(=O)NCCN1C1=C(Cl)C(=O)N(c2ccc(Cl)c(Cl)c2)C1=O` (configuration not stated) has an IC50 (Bcl-2-related protein A1 [1]) of 2000 nM.
In the case of `COc1ccc(N2CCN(C3=C(Cl)C(=O)N(c4ccc(Cl)c(Cl)c4)C3=O)CC2)cc1`, the IC50 (Bcl-2-related protein A1 [2]) is reported as greater than 10000 nM and the IC50 (Bcl-2-related protein A1 [1]) is reported as 8300 nM.
For `O=C1C(Cl)=C(N2CCN(CCOCCO)CC2)C(=O)N1c1ccc(Cl)c(Cl)c1`, the IC50 (Bcl-2-related protein A1 [2]) was 300 nM and the IC50 (Bcl-2-related protein A1 [1]) was 400 nM.
For `O=C1C(Cl)=C(N2CCCC2)C(=O)N1c1ccc(Cl)c(Cl)c1`, the IC50 (Bcl-2-related protein A1 [2]) was greater than 50000 nM and the IC50 (Bcl-2-related protein A1 [1]) was greater than 50000 nM.
`O=C1C(Cl)=C(N2CCN(CCO)CC2)C(=O)N1c1ccc(Cl)c(Cl)c1` showed an IC50 (Bcl-2-related protein A1 [2]) of 240 nM and an IC50 (Bcl-2-related protein A1 [1]) of 620 nM.
`O=C1C(Cl)=C(N2CCN(c3ccccc3)CC2)C(=O)N1c1ccc(Cl)c(Cl)c1` gave an IC50 (Bcl-2-related protein A1 [2]) of 4900 nM and an IC50 (Bcl-2-related protein A1 [1]) of 4100 nM.
Compound `C[C@H]1CN(C2=C(Cl)C(=O)N(c3ccc(Cl)c(Cl)c3)C2=O)CCN1` has an IC50 (Bcl-2-related protein A1 [2]) of 2200 nM and an IC50 (Bcl-2-related protein A1 [1]) of 1100 nM.
With `CN1CCN(C2=C(Cl)C(=O)N(c3ccc(Cl)c(Cl)c3)C2=O)CC1` the IC50 (Bcl-2-related protein A1 [2]) was 600 nM and the IC50 (Bcl-2-related protein A1 [1]) was 800 nM.
In the case of `CN1CCN(C2=C(Cl)C(=O)N(c3cccc(Cl)c3Cl)C2=O)CC1`, the IC50 (Bcl-2-related protein A1 [1]) is reported as 2600 nM.
For `CN1CCN(C2=C(Cl)C(=O)N(c3ccccc3Cl)C2=O)CC1`, the IC50 (Bcl-2-related protein A1 [2]) was 3300 nM and the IC50 (Bcl-2-related protein A1 [1]) was 1000 nM.
Compound `O=C1C(Cl)=C(N2CCOCC2)C(=O)N1c1ccc(Cl)c(Cl)c1` has an IC50 (Bcl-2-related protein A1 [2]) of 800 nM and an IC50 (Bcl-2-related protein A1 [1]) of 450 nM.
In the case of `CN1CCN(C2=C(Cl)C(=O)N(c3ccncc3Cl)C2=O)CC1`, the IC50 (Bcl-2-related protein A1 [2]) is reported as 29000 nM and the IC50 (Bcl-2-related protein A1 [1]) is reported as 35600 nM.
Compound `O=C1C(Cl)=C(N2CCN(Cc3ccccc3)CC2)C(=O)N1c1ccc(Cl)c(Cl)c1` has an IC50 (Bcl-2-related protein A1 [2]) of 2400 nM and an IC50 (Bcl-2-related protein A1 [1]) of 1300 nM.
Compound `C[C@@H]1CN(C2=C(Cl)C(=O)N(c3ccc(Cl)c(Cl)c3)C2=O)CCN1` has an IC50 (Bcl-2-related protein A1 [2]) of 600 nM and an IC50 (Bcl-2-related protein A1 [1]) of 800 nM.
For `O=C1C(Cl)=C(NCc2ccccc2)C(=O)N1c1ccc(Cl)c(Cl)c1`, the IC50 (Bcl-2-related protein A1 [2]) was greater than 50000 nM and the IC50 (Bcl-2-related protein A1 [1]) was greater than 50000 nM.
